Screening data from PubChem.
LGR2 antag: blocks bursicon-induced cAMP signaling via Drosophila LGR2; HEK293 LGR2, CRE-luciferase, bursicon-stimulated, 4 h; inhibition, % at 9.99 µM; hit rate 0.35% among 380,000;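 active = drop in luminescence signal, shown as inhibition above about 50% in the replicate tests, limit read from the data, passing the limit was not always enough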;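 also: agonist challenge used bursicon conditioned medium at about half maximal strength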
E-selectin induc: induces E-selectin expression in human endothelial cells. P16581. HUVEC E-selectin immunofluorescence imaging; normalized: neutral wells 0, TNF-alpha wells 100. activation, % at 7.58 µM. hit rate 0.37% among 260,000. AID 686992;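 active = mean E-selectin-positive cell signal at least 10% of the positive control, reached in at least 60% of replicates, without over 20% cell loss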
Target sequence (P16581 whole entry, looked up): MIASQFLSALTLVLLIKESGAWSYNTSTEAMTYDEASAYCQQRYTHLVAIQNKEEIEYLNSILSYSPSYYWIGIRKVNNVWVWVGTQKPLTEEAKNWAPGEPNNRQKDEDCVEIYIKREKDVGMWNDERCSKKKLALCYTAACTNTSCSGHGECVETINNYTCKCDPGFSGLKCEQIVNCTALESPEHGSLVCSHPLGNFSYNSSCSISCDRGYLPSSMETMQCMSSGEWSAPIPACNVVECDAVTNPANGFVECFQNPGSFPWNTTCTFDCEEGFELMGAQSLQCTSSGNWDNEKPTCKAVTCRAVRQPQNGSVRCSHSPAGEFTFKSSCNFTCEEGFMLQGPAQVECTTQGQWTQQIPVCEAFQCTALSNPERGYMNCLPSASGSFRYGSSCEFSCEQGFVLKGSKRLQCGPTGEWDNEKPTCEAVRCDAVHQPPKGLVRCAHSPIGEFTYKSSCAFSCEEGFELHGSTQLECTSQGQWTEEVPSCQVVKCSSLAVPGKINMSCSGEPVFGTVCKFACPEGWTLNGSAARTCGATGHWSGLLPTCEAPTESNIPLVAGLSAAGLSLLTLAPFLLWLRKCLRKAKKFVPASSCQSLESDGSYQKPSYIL
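Assay system: HUVEC primary endothelial cells. Input: 3,000 HUVEC seeded per well. Doses: one compound dose added by pin transfer. Read-out basis: % PE-positive cells. Benchmarks: TNF-alpha high, DMSO low. Detection: immunofluorescence imaging. Buffer or medium: EGM-2, gelatin.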
rRNA inh HTS: selective bacterial rRNA inhibition in E. coli. E. coli WT GFP vs humanized-ribosome RFP mutants, fluorescence, 24 h; stronger effect = lower value; DMSO median 0, no signal -100. GFP signal change (wild-type ribosome), % (concentration not given with the values). hit rate 1.6% among 350,000;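 active = significant combined selectivity score with lowered wild-type GFP, culture density cut under 30%, mutant RFP and density less affected; inactive = any of these conditions unmet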
EWS-Fli block: EWS/Fli transcriptional activity inhibition. A673 NR0B1-luciferase reporter, viability-normalised. inhibition, % at 12.6 µM. hit rate 0.67% among 350,000;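 active = mean inhibition of at least 50% after viability correction, with every replicate also passing that limit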;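 also: firefly luciferase signal divided by Alamar Blue viability fluorescence both relative to DMSO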
Large screens that a line does not name were inactive. Rows were chosen to be rich in hits. Some 2.4% of all compounds tested hit in one or more screens of this group.

O=C(NCc1cc(C(F)(F)F)ccc1Cl)c1cccc2c1C(=O)c1ccc(N3CCC(N4CCCCC4)CC3)cc1S2(=O)=O	LGR2 antag active
CC(C)(C)NC(=S)Nc1cccc(C(F)(F)F)c1	rRNA inh HTS -48.5
CCCC(=O)N1CCC(Cc2ccccc2)CC1	none
CO[C@H]1CN(C)C(=O)c2cc(NC(=O)NC(C)C)ccc2OC[C@@H](C)N(C(=O)CC2CC2)C[C@@H]1C	none
Cc1noc(C)c1NC(=O)Nc1cccc2c1O[C@H](CN(C)S(=O)(=O)c1ccc(F)cc1)[C@@H](C)CN([C@@H](C)CO)C2=O	none
C[C@H](O)C#Cc1cnc2c(c1)C(=O)N([C@@H](C)CO)C[C@@H](C)[C@H](CN(C)C(=O)CN1CCOCC1)O2	none (no result: E-selectin induc)
Cc1cc(C(=O)c2ccc3ccccc3c2)c(C)o1	rRNA inh HTS -22.8
COc1ccc(Cl)cc1NC(=O)N1CCN(c2ccccc2OC)CC1	rRNA inh HTS -30.5 (no result: LGR2 antag)
FC(F)(F)c1cccc(NC(=S)Nc2ccc(Cl)c(Cl)c2)c1	rRNA inh HTS -49.2
COc1cc(-c2noc(C)c2-c2ccc(N(C)C)nc2)cc(OC)c1OC	EWS-Fli block 61
O=C(Nc1cc(Cl)ccn1)C1(c2ccccc2)CC1(Cl)Cl (stereo unspecified)	rRNA inh HTS -42 (no result: LGR2 antag)
CNC[C@H]1Oc2c(NS(=O)(=O)c3cccs3)cccc2C(=O)N([C@H](C)CO)C[C@H]1C	none
COc1cc2c(cc1OC)CN(CCC(C)c1ccc(Cl)cc1)CC2 (stereo unspecified)	rRNA inh HTS -32.6
C[C@@H]1CCCCO[C@@H](CN(C)C)[C@H](C)CN([C@@H](C)CO)C(=O)c2cc(NS(=O)(=O)c3cccs3)ccc2O1	none
O=C(Nc1ccc(NC(=O)c2ccccn2)cc1)C(=O)Nc1ccc2c(c1)OCCO2	none
CC1=C(C(=O)N(C)C)CC(CC(=O)NCc2cccc3ccccc23)C(=O)N1CCC1=CCCCC1 (stereo unspecified)	rRNA inh HTS -27 (no result: E-selectin induc)
COc1cc2c(cc1OC)[C@@]13ON=C(c4ccc(OCCO)cc4)[C@@H]1CCN3CC2	none (no result: LGR2 antag, E-selectin induc, rRNA inh HTS)
Cc1ccc(NC(=S)Nc2ccc3cn[nH]c3c2)cc1C	none (no result: E-selectin induc, rRNA inh HTS, EWS-Fli block)
CC(C)C#Cc1cnc2c(c1)C(=O)N([C@@H](C)CO)C[C@H](C)[C@H](CN(C)C(=O)Nc1ccc(F)cc1)O2	none
C[C@H]1CN([C@@H](C)CO)C(=O)c2cccc(NC(=O)Nc3ccc4c(c3)OCO4)c2O[C@@H]1CN(C)S(=O)(=O)c1cn(C)cn1	none
C[C@@H]1CCCCO[C@@H](CN(C)C(=O)NC2CCCCC2)[C@H](C)CN([C@@H](C)CO)C(=O)c2cc(NS(=O)(=O)c3ccc(F)cc3)ccc2O1	none (no result: E-selectin induc)
CCC(=O)N1CC2(CCN(Cc3cccnc3)CC2)c2c(n(C)c3cc(OC)ccc23)[C@@H]1CO	none
COc1ccc(S(=O)(=O)N(C)C[C@@H]2Oc3ccc(NC(=O)Nc4cccc5ccccc45)cc3CC(=O)N([C@H](C)CO)C[C@@H]2C)cc1	E-selectin induc inconclusive
COc1ccc(NC(=S)NNC(=S)Nc2cccc(C(F)(F)F)c2)cc1	rRNA inh HTS -24.0
Cc1ccc2nc(SCC(=O)c3c(N)n(C)c(=O)n(C)c3=O)[nH]c2c1	EWS-Fli block 54 (no result: E-selectin induc)
C[C@H]1CN([C@@H](C)CO)C(=O)c2cc(NS(=O)(=O)c3ccccc3)ccc2O[C@H]1CN(C)S(=O)(=O)c1cccs1	none
C/C=C/c1ccc([C@H]2[C@@H](CO)N(C(=O)C3CCC3)[C@@H]2CNC(=O)NC(C)C)cc1	none (no result: EWS-Fli block)
Oc1ccc(-c2cnc3ccccc3n2)cc1	none
CCCC(=O)Nc1ccc2c(c1)OC[C@@H](C)N(Cc1cc(F)ccc1F)C[C@@H](C)[C@H](OC)CN(C)C2=O	none
COc1ccc([C@H]2CC(=O)c3c(O)cc(O)cc3O2)cc1O	rRNA inh HTS -23
O=C(c1c[nH]c(C(=O)C(Cl)(Cl)Cl)c1)c1ccc(F)cc1Cl	rRNA inh HTS -35 (no result: E-selectin induc)
CCCNC(=O)N1C[C@@H]2[C@H](c3ccccc31)[C@@H](CO)N2C(=O)Nc1ccc(F)cc1	none
C[C@H](CO)N1C[C@H](C)[C@@H](CN(C)Cc2ccc(Cl)c(Cl)c2)Oc2c(cccc2N(C)C)C1=O	none (no result: LGR2 antag, E-selectin induc)
C[C@H](CO)N1C[C@H](C)[C@@H](CN(C)C(=O)NC2CCCCC2)Oc2ccc(NC(=O)Nc3ccc(C(F)(F)F)cc3)cc2CC1=O	none
CC(=O)OCc1c(-c2ccccc2)c2cc([N+](=O)[O-])ccc2n1C	none
CCCCC(=O)NC(=S)NNC(=O)CCc1ccccc1	none (no result: E-selectin induc)
C/C(=N\NC(=S)NC1CCCCC1)c1cccs1	rRNA inh HTS -26
Fc1cc(F)c(C2SCCN2C(=S)Nc2cccc(C(F)(F)F)c2)c(F)c1 (stereo unspecified)	none
O=[N+]([O-])c1ccc(NN=Cc2cccc([N+](=O)[O-])c2)cc1	none
COc1ccc(-c2oc3cc(O)c(OC)c(O)c3c(=O)c2OC)cc1	none (no result: E-selectin induc, rRNA inh HTS)
N=c1c2c(ncn1CCCO)Oc1ccc3ccccc3c1C2c1ccccc1 (stereo unspecified)	rRNA inh HTS -19
C[C@H](CO)N1C[C@H](C)[C@H](CN(C)C(=O)Cc2ccccc2)Oc2ncc(C#CCN(C)C)cc2C1=O	none
Cc1ccc(NC(=O)CSCc2ccc(F)cc2)cc1	none (no result: rRNA inh HTS, EWS-Fli block)
CC(C)c1nnc(NC(=O)c2nc(S(=O)(=O)Cc3ccccc3F)ncc2Cl)s1	EWS-Fli block 61 (no result: E-selectin induc)
COc1cc(NC(=O)Nc2ccc(Cl)c(Cl)c2)c(C(=O)O)cc1OC	rRNA inh HTS -40 (no result: E-selectin induc)
O=C(Nc1cc(F)ccc1F)N1CCN(c2ccnc3cc(Cl)ccc23)CC1	rRNA inh HTS -27.6
CCN(c1ccccc1)S(=O)(=O)c1cccc(C(=O)NCC(c2ccc(F)cc2)N2CCOCC2)c1 (stereo unspecified)	rRNA inh HTS -25
CC(C)C[C@@H](C)C(=O)N(Cc1ccccc1)c1ccccc1	rRNA inh HTS -34.8
C[C@@H]1CN([C@H](C)CO)C(=O)c2cc(NC(=O)c3ccncc3)ccc2O[C@@H]1CN(C)C(=O)Nc1ccc2c(c1)OCO2	E-selectin induc 40
Cc1ccc2ccccc2c1COC(=O)c1nonc1N	rRNA inh HTS -23.0 (no result: E-selectin induc)
COC(=O)c1cn(C(=O)c2ccc(C)cc2)c2ccccc12	none (no result: E-selectin induc)
O=[N+]([O-])c1ccc2nc(NN=Cc3ccc(O)cc3)sc2c1	LGR2 antag 105, rRNA inh HTS -12 (no result: E-selectin induc)
CCOc1cc(/C=N/NC(=O)c2ccccc2OCc2ccc(F)cc2)ccc1O	rRNA inh HTS -21 (no result: E-selectin induc)
O=C(Nc1nc2c(Cl)ccc(Cl)c2s1)C1CC1	none
Cc1ccc(S(=O)(=O)N[C@@H]2CC[C@@H](CCNC(=O)C3CCOCC3)O[C@H]2CO)cc1	none
CCC(=O)N1C[C@@H](C)[C@H](OC)CN(C)C(=O)c2ccc(NC(=O)Nc3ccc(Cl)cc3)cc2OC[C@H]1C	none
O=C(c1ccccc1)N(C(=O)c1ccccc1)c1ccccc1	none
O=c1c2ccccc2c(C=NCCCN2CCOCC2)c(O)n1Cc1ccc2c(c1)OCO2	rRNA inh HTS -29
COc1ccccc1Oc1cn[nH]c1-c1ccc(O)cc1O	rRNA inh HTS -21
Cc1noc(C)c1S(=O)(=O)Nc1ccc2c(c1)C(=O)N([C@@H](C)CO)C[C@@H](C)[C@H](CN(C)C(=O)Nc1ccc3c(c1)OCO3)OCCCC[C@@H](C)O2	none
CCOC(=O)c1ccc(NC2=CC(=O)CC(c3ccco3)C2)cc1 (stereo unspecified)	rRNA inh HTS -22
O=C([C@H]1[C@H](CO)[C@H]2Cn3c(cccc3=O)[C@H]2N1Cc1ccccc1Cl)N1CCCCC1	none
